Six compounds from ChEMBL document CHEMBL3588757, “Structure-based design, synthesis and biological testing of piperazine-linked bis-epipodophyllotoxin etoposide analogs” (Bioorg Med Chem, 2015) can be followed below.

Active and inactive are the calls of the source. The rule behind the calls is not given here.

In assay [1] the test system is K562. As to the kind of experiment: Induction of apoptosis in human K562 cells assessed as increase in proportion of apoptotic and apoptotic/necrotic cells at 1 uM after 24 to 48 hrs by annexin V-FITC/propidium iodide staining based two-color fluorescence flow cytometry. Format: functional, cell-based. In outline:
(§1)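 K562 cells (1 × 10^6/mL), untreated or given 1 µM compound (10 µM etoposide control) at 37 °C for 24 h or 48 h. Annexin V-FITC plus propidium iodide two-colour flow cytometry. Cells are scored as viable, apoptotic-only (annexin+/PI−), apoptotic/necrotic (annexin+/PI+) or necrotic.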
On the technique in general: In flow cytometry, cells or beads pass a laser one at a time.

The test system of assay [2] is K562. As to the kind of experiment: Induction of apoptosis in human K562 cells assessed as decrease in proportion of viable cells at 1 uM after 24 to 48 hrs by annexin V-FITC/propidium iodide staining based two-color fluorescence flow cytometry. Format: functional, cell-based. In outline:
as §1

The subject of assay [3] is K562. In words: Induction of apoptosis in human K562 cells assessed as increase in caspase 3/7 activity at 1 uM by luminescence analysis. Format: functional, cell-based. The following applies: TDE = time-dependent effect. The method, boiled down:
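K562 cells at 2 × 10^5 cells/mL treated with vehicle or 1 µM compound for 24 or 48 h. Lysates assayed with a luminogenic DEVD-aminoluciferin caspase-3/7 substrate and read by luminescence. Four wells (eight for control); unpaired t-test vs control; repeated on two days.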

Assay [4] relates to K562. As to the kind of experiment: Relative resistance, ratio of IC50 for etoposide-resistant human K/VP.5 cells to IC50 for human K562 cells. Format: functional.
The target in assay [5] is DNA topoisomerase 2-alpha (Homo sapiens) (UniProt P11388). In words: Inhibition of full-length human recombinant topoisomerase 2-alpha assessed as conversion of […] DNA at 100 uM by ethidium bromide based gel-assay.
Chain of DNA topoisomerase 2-alpha (Homo sapiens) (P11388 whole entry): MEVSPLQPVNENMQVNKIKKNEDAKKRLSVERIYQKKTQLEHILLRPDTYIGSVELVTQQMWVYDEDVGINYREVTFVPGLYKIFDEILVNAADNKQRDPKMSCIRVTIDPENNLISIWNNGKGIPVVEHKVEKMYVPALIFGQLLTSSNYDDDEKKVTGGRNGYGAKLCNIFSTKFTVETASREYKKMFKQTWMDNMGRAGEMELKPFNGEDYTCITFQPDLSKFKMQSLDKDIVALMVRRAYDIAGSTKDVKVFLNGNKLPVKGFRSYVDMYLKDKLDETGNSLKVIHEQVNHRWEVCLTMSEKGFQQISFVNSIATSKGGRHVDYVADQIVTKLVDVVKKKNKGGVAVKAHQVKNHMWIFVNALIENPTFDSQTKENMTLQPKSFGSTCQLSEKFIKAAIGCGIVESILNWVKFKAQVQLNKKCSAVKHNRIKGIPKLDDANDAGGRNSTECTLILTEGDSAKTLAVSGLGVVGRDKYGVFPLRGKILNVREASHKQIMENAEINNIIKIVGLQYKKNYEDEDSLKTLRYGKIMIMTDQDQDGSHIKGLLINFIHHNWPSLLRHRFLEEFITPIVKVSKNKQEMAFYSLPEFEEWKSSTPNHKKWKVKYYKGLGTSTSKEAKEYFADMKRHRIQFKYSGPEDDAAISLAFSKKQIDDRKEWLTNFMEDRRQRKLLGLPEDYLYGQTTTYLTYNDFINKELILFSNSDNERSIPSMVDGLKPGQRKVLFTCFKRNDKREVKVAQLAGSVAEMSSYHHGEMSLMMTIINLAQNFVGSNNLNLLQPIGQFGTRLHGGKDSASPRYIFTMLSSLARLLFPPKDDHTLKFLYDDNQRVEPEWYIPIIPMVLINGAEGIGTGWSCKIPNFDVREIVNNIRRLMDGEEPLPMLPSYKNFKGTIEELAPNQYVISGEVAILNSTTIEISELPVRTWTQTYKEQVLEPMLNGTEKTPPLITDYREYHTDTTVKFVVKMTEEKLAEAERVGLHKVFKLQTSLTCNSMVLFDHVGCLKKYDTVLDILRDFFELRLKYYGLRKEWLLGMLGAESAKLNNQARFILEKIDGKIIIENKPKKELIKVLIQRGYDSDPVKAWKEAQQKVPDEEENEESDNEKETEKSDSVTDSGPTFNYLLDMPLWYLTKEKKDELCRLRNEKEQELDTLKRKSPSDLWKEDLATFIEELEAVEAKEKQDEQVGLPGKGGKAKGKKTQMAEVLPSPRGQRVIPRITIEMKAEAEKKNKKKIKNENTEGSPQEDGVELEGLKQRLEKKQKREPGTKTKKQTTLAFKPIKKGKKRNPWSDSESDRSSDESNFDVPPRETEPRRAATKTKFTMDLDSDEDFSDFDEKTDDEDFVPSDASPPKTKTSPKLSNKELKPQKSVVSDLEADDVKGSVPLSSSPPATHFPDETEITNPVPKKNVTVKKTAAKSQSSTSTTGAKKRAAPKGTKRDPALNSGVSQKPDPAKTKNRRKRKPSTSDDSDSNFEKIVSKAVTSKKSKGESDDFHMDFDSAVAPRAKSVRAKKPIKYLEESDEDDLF
For assay [6] the target is unchanged. As to the kind of experiment: Inhibition of full-length human recombinant topoisomerase 2-alpha-mediated decatenation activity of kDNA at >10 uM by ethidium bromide based gel-assay.
For assay [7] the target is unchanged. In words: Inhibition of full-length human recombinant topoisomerase 2-alpha mediated relaxation and cleavage of supercoiled pBR322 plasmid DNA to linear DNA by ethidium bromide staining based gel electrophoresis assay. In outline: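 Recombinant full-length human topoisomerase IIα with supercoiled pBR322 DNA at 37 °C. Components mixed on ice before drug addition. Complexes trapped with SDS; products run on ethidium bromide gels. Linear DNA identified against a HindIII-linearized marker; repeated on three days.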

Assay [8] deals with K562. As to the kind of experiment: Induction of DNA double strand breaks in human K562 cells assessed as increase in gamma-H2AX level at 25 uM after 4 hrs by chemiluminescence analysis. Format: functional, cell-based. The method, boiled down: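 K562 cells (3.4 × 10^5/mL) exposed 4 h at 37 °C to 25 µM drug or DMSO. Lysed in Tris pH 6.7/SDS buffer; 50 µg protein on 14% SDS-PAGE, PVDF blot. Rabbit anti-γH2AX (1:1000, overnight), GAPDH loading control, HRP secondary. Chemiluminescence imaged by CCD.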

For assay [9], the system named is K562. In words: Cytotoxicity against human K562 cells assessed as cell growth inhibition after 72 hrs by MTS assay. Format: functional, cell-based. The following applies: K562, 72 h.
The subject of assay [10] is CHO. As to the kind of experiment: Induction of cell cycle arrest in CHO cells assessed as accumulation at G2/M phase at 1 uM by propidium iodide staining based flow cytometry. Format: functional. The following applies: Cricetulus griseus.
Assay [11] is described as follows: Cytotoxicity against etoposide-resistant human K/VP.5 cells assessed as cell growth inhibition after 72 hrs by MTS assay. Format: functional, cell-based. The following applies: K/VP.5, 72 h. In outline: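 K/VP.5 cells are a K562-derived subline, 26-fold etoposide-resistant, with decreased topoisomerase IIα mRNA and protein. Cells were grown in suspension in αMEM with 10% fetal calf serum. Drugs were given from DMSO stocks, with final DMSO typically 0.4% or less. Read-out was MTS absorbance after 72 h. Typically nine concentrations were run in duplicate on two days. IC50 came from a four-parameter logistic fit.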
Background: Tetrazolium assays rely on reduction of a dye to a coloured formazan, in cell work by metabolically active cells.

The subject of assay [12] is CHO. In words: Induction of apoptosis in CHO cells assessed as increase in sub-G0/G1 cell population at 1 uM after 49 hrs by propidium iodide staining based flow cytometry. Format: functional. The following applies: Cricetulus griseus. The method, boiled down:
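CHO cells grown to confluence in α-MEM/10% FCS, serum-starved 48 h (0% FCS), then seeded at 2 × 10^5 cells/mL and repleted with 10% FCS. Continuously treated from repletion with 1 µM compound (10 µM etoposide, DMSO control) for various times. Propidium iodide DNA staining, flow cytometric phase distribution including sub-G0/G1.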

For assay [13], the target named is DNA topoisomerase 2-alpha (Homo sapiens) (UniProt P11388). As to the kind of experiment: Inhibition of full-length human recombinant topoisomerase 2-alpha-mediated decatenation activity of kDNA by ethidium bromide based gel-assay.
The subject of assay [14] is CHO. As to the kind of experiment: Induction of apoptosis in CHO cells assessed as increase in sub-G0/G1 cell population at 10 uM after 49 hrs by propidium iodide staining based flow cytometry (Rvb <2%). Format: functional, Cricetulus griseus.
Assay [15] has as its system K562. As to the kind of experiment: Induction of apoptosis in human K562 cells assessed as increase in proportion of apoptotic and apoptotic/necrotic cells at 10 uM after 24 to 48 hrs by annexin V-FITC/propidium iodide staining based two-color fluorescence flow cytometry. Format: functional, cell-based.
Assay [16] relates to CHO. In words: Induction of cell cycle arrest in CHO cells assessed as accumulation at G2/M phase at 10 uM after 21 hrs by propidium iodide staining based flow cytometry. Format: functional. The following applies: Cricetulus griseus.
Assay [17] has as its system K562. In words: Induction of apoptosis in human K562 cells assessed as decrease in proportion of viable cells at 10 uM after 24 to 48 hrs by annexin V-FITC/propidium iodide staining based two-color fluorescence flow cytometry. Format: functional, cell-based.

As a reminder, the IC50 is the concentration needed to halve the response being measured.

`COc1cc([C@@H]2c3cc4c(cc3[C@@H](NC(=O)CN3CCN(CCCCCCCCN5CCN(CC(=O)N[C@@H]6c7cc8c(cc7[C@@H](c7cc(OC)c(O)c(OC)c7)[C@H]7C(=O)OC[C@@H]76)OCO8)CC5)CC3)[C@H]3COC(=O)[C@H]23)OCO4)cc(OC)c1O`: the outcome with K562 [1], with K562 [2], in the assay on K562 [8], with CHO [10] and in the assay on CHO [12] was Active. For the same compound, in the assay with K562 [3], the Activity entry is “tde”. Moreover, the “Ratio IC50” value in the assay on K562 [4] is 7.4. The “Inhibition (qualitative activity call)” value in [5] was “Active”. Further, in assay [6], the “Inhibition of decatenation activity (qualitative)” value (from here on “Inhibition … (qualitative)”) was “Active”. Further, in assay [7], the “Effect on topoisomerase 2-alpha DNA cleavage (qualitative)” value (“Effect” for short) was “Dose-dependent effect”. Moreover, the values for the half-maximal inhibitory concentration (IC50) (in the assay on K562 [9]; in assay [11]) were 16 nM and 115 nM, respectively.

`COc1cc([C@@H]2c3cc4c(cc3[C@@H](NC(=O)CN3CCN(CCCCCCCCN5CCNCC5)CC3)[C@H]3COC(=O)[C@H]23)OCO4)cc(OC)c1O`: in the assay on K562 [4], the “Ratio IC50” value is listed as 5.4. The “Inhibition … (qualitative)” value in [6] is “Active”. In addition, the “Effect” value in assay [7] was “Dose-dependent effect”. Further, the outcome in the assay on K562 [8] was Active. Also, the concentration for half-maximal inhibition (IC50) in the assay with K562 [9] worked out at 103 nM; in [11], 556 nM.

For the compound `COc1cc([C@@H]2c3cc4c(cc3[C@@H](NC(=O)CN3CCN(CCCCCCCCCCN5CCNCC5)CC3)[C@H]3COC(=O)[C@H]23)OCO4)cc(OC)c1O`, the result in the assay on K562 [1], in the assay on K562 [2], in the assay with K562 [8] and with CHO [12] was Active. In the assay with K562 [3], the Activity result is “tde”. Besides, in the assay on K562 [4], the “Ratio IC50” value amounted to 6. Further, in [6], the “Inhibition … (qualitative)” value is “Active”. For the same compound, in [7], the “Effect” value was “Dose-dependent effect”. Besides, the 50% inhibitory concentration (IC50) was found to be 26 nM in the assay on K562 [9] and 156 nM in assay [11].

For `COc1cc([C@@H]2c3cc4c(cc3[C@@H](NC(=O)CN3CCN(CCCCCCCCCCCCN5CCN(CC(=O)N[C@@H]6c7cc8c(cc7[C@@H](c7cc(OC)c(O)c(OC)c7)[C@H]7C(=O)OC[C@@H]76)OCO8)CC5)CC3)[C@H]3COC(=O)[C@H]23)OCO4)cc(OC)c1O`, in the assay on K562 [4], the “Ratio IC50” value is given as 8.2. Further, in assay [5], the “Inhibition (qualitative activity call)” value was “Active”. In addition, in assay [6], the “Inhibition … (qualitative)” value is “Active”. Moreover, the “Effect” value in [7] is “Dose-dependent effect”. For the same compound, the values for the 50% inhibitory concentration (IC50) (in the assay on K562 [9]; in assay [11]) were 67 nM and 549 nM, respectively.

For the compound `COc1cc([C@@H]2c3cc4c(cc3[C@@H](NC(=O)CN3CCN(CCCN5CCNCC5)CC3)[C@H]3COC(=O)[C@H]23)OCO4)cc(OC)c1O`, the “Ratio IC50” value with K562 [4] was 10.5. In [7], the “Effect” value was “Dose-dependent effect”. In addition, in the assay on K562 [8], the result was Active. Also, the results for the half-inhibitory concentration (IC50) (in the assay with K562 [9]; in assay [11]) were 1270 nM and 13300 nM, respectively. Moreover, the inhibition result in [13] was “Active”.

In the case of `COc1cc([C@@H]2c3cc4c(cc3[C@@H](O[C@@H]3O[C@@H]5CO[C@@H](C)O[C@H]5[C@H](O)[C@H]3O)[C@H]3COC(=O)[C@H]23)OCO4)cc(OC)c1O` [ETOPOSIDE], the Activity in the assay on CHO [14] was found to be 39%. Also, in the assay on K562 [4], the “Ratio IC50” value was 15.4. Also, the “Inhibition (qualitative activity call)” value in assay [5] was “Active”. The “Inhibition … (qualitative)” value in [6] is “Active”. In addition, the outcome in the assay with K562 [15], in the assay with CHO [16], in the assay on K562 [17] and with K562 [8] was Active. Also, the “Effect” value in assay [7] was “Dose-dependent effect”. The IC50 with K562 [9] turned out to be 163 nM; in [11] it was 2500 nM.
